Active and inactive are the calls of the source. No cut-off for these calls is given here.
Assays:
Format in all cases: functional
[1] = species on record: Rattus norvegicus; assay: Negative logarithm of the concentration causing a 100% inhibition of spontaneous mechanical activity in rat portal vein is determined in vitro
Summary of the method: (§1)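 Rat portal vein strips in buffer (pH 7.2) at 37 °C, gassed 5% CO2 in O2, under 0.5 g tension. Spontaneous contractions recorded isometrically by force-displacement transducer. Strips equilibrated 30 min, then compounds added cumulatively. Values are means of four independent experiments.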

[2] = test system: Rattus norvegicus; assay: Maximum percent fall in Systolic blood pressure (SBP) was measured in anesthetized normotensive rat for 30 mins after intravenous (iv) injection at 0.3 mg/kg dose
Summary of the method: (§2)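 Male normotensive rats under anesthesia; compound given as iv bolus via tail vein. Blood pressure and heart rate recorded by pressure transducer coupled to polygraph. Systolic pressure followed for 30 min after injection; value is maximum percent fall in SBP, n = 4.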

[3] = test system: Rattus norvegicus; assay: Maximum percent fall in Systolic blood pressure (SBP) was measured in anesthetized normotensive rat for 30 mins after intravenous (iv) injection at 0.1 mg/kg dose; summary of the method: as §2
[4] = test system: Rattus norvegicus; assay: Maximum percent fall in Systolic blood pressure (SBP) was measured in anesthetized normotensive rat for 30 mins after intravenous (iv) injection at 3 mg/kg dose; summary of the method: as §2
[5] = test system: Rattus norvegicus; assay: Maximum percent fall in Systolic blood pressure (SBP) was measured in anesthetized normotensive rat for 30 mins after intravenous (iv) injection at 1 mg/kg dose; summary of the method: as §2
[6] = species on record: Rattus norvegicus; assay: Negative logarithm of the concentration causing a 100% inhibition of spontaneous mechanical activity in rat portal vein is determined in vitro; No response; summary of the method: as §1
[7] = test system: Rattus norvegicus; assay: Maximum percent fall in Systolic blood pressure (SBP) was measured in anesthetized normotensive rat for 30 mins after intravenous (iv) injection at 0.03 mg/kg dose; summary of the method: as §2

SMILES | pEC100 [1] | Decrease in SBP [2] | Decrease in SBP [3] | Decrease in SBP [4] | Decrease in SBP [5] | pEC100 [6] | Decrease in SBP [7]
N#CN/C(=N\[C@H]1C[C@H]2CC[C@@H]1C2)Nc1ccc(N)nc1 | 6.5 | 32% | 25% | – | – | – | –
CC(C)(C)/N=C(\NC#N)Nc1ccc(N)[n+]([O-])c1 | 4.5 | – | – | 20% | 19% | – | –
C[C@]12CC[C@H](C[C@@H]1NC(=NC#N)Nc1ccc(N)[n+]([O-])c1)C2 | 6 | 18% | – | – | 31% | – | –
Nc1ccc(N/C(S)=N/C2CCCCC2)cn1 | 5 | – | – | 35% | 26% | – | –
N#CN/C(=N\C1CC2CCC1CC2)Nc1ccc(N)nc1 (stereo unspecified) | 6 | 28% | 17% | – | – | – | –
CC1(C)[C@@H]2CC[C@@]1(C)[C@H](NC(=S)Nc1ccc(N)nc1)C2 | 6.5 | – | 14% | – | 41% | – | –
CC(C)(C)[C@H]1CC[C@@H](/N=C(\S)Nc2ccc(N)nc2)CC1 | – | – | – | – | 9% | inactive | –
CC(C)(C)C1CCCCC1/N=C(\S)Nc1ccc(N)nc1 (single isomer, unassigned) | 5 | – | – | – | 12% | – | –
C[C@]12CC[C@H](C[C@H]1NC(=S)Nc1ccc(N)nc1)C2 | 7 | 36% | 27% | – | – | – | –
Nc1ccncc1/N=C(\S)NC1CCCCC1 | 5 | – | – | 27% | 22% | – | –
C/N=C(\S)Nc1cnccc1N | – | – | – | 15% | – | inactive | –
Nc1ccc(N/C(S)=N/C23CC4CC(CC(C4)C2)C3)cn1 | 6.5 | – | – | – | 24% | – | –
CC(/N=C(\S)Nc1ccc(N)nc1)C(C)(C)C (stereo unspecified) | 6 | 29% | – | – | 32% | – | –
CC(/N=C(\S)Nc1ccc(O)nc1)C(C)(C)C (stereo unspecified) | 4 | – | – | – | 7% | – | –
CC(C)(C)/N=C(\NC#N)Nc1ccc(N)nc1 | 6 | 15% | – | – | 28% | – | –
CC(/N=C(\S)Nc1ccc(Cl)nc1)C(C)(C)C (stereo unspecified) | 5.7 | 27% | – | – | 41% | – | –
CC(/N=C(\S)Nc1ccc(-n2ccnc2)nc1)C(C)(C)C (stereo unspecified) | 3.7 | – | – | 11% | – | – | –
Nc1ccc(NC(=S)NC2C[C@H]3CC[C@@H]2C3)cn1 (single isomer, unassigned; 22g) | 7 | 34% | – | – | 22% | – | –
Nc1ccc(N/C(S)=N/C2CC3CCC2CC3)cn1 (stereo unspecified) | 7 | 43% | 26% | – | – | – | –
CC(/N=C(\NC#N)Nc1cc[n+]([O-])cc1)C(C)(C)C (stereo unspecified) | 5 | 13% | – | – | – | – | –
CCCC/N=C(\S)Nc1cnccc1N | 3 | – | – | 13% | – | – | –
CC1(C)CCCC[C@@H]1/N=C(\S)Nc1ccc(N)nc1 | 5.5 | – | – | – | 26% | – | –
CC(/N=C(\S)Nc1ccc(C(N)=O)nc1)C(C)(C)C (stereo unspecified) | 5 | – | – | – | 9% | – | –
COc1ccc(N/C(S)=N/C(C)C(C)(C)C)cn1 (stereo unspecified) | 5 | – | – | 30% | 17% | – | –

SMILES | pEC100 [1] | Decrease in SBP [2] | Decrease in SBP [3] | Decrease in SBP [4] | Decrease in SBP [5] | pEC100 [6] | Decrease in SBP [7]
CC(/N=C(\NC#N)Nc1ccc(N)nc1)C(C)(C)C (stereo unspecified) | 6 | 24% | – | – | 30% | – | –
CC(/N=C(/NC#N)Nc1cccnc1)C(C)(C)C (stereo unspecified) | 7 | – | 37% | – | – | – | 26%
C[C@]12CC[C@H](CC1/N=C(\NC#N)Nc1ccc(N)nc1)C2 (stereo partly specified) | 7.5 | 33% | 26% | – | – | – | –
CC(/N=C(\S)Nc1ccc(Nc2ccccc2)nc1)C(C)(C)C (stereo unspecified) | – | – | – | – | 5% | inactive | –
CC(N/C(=N\C#N)Nc1ccncc1)C(C)(C)C (stereo unspecified) [PINACIDIL ANHYDROUS] | 7 | 31% | 25% | – | – | – | –
CC(/N=C(\S)Nc1ccc(N2CCCCC2)nc1)C(C)(C)C (stereo unspecified) | – | – | – | – | 10% | inactive | –
Nc1cncc(N/C(S)=N/C2CCCCC2)c1 | 5 | – | – | 23% | 7% | – | –
CC(/N=C(\NC#N)Nc1ccc(N)[n+]([O-])c1)C(C)(C)C (stereo unspecified) | 5.5 | 16% | – | – | 22% | – | –
CC(C)C/N=C(\S)Nc1ccc(N)nc1 | 4.7 | 12% | – | – | 23% | – | –
CC1(C)[C@H]2CC[C@](C)(C2)[C@H]1NC(=S)Nc1ccc(N)nc1 | 5.5 | – | – | 39% | 29% | – | –
N#CN=C(Nc1ccc(N)[n+]([O-])c1)N[C@@H]1C[C@H]2CC[C@@H]1C2 | 6 | – | – | – | 16% | – | –
CC(/N=C(\S)Nc1ccc(NCCN)nc1)C(C)(C)C (stereo unspecified) | – | – | – | – | 3% | inactive | –
Nc1ccc(N/C(S)=N/[C@H]2CC3C=CC2C3)cn1 (stereo partly specified) | 7 | 32% | 24% | – | – | – | –
Nc1ccc(NC(=S)NC2C[C@H]3CC[C@@H]2C3)cn1 (single isomer, unassigned; 22e) | 7 | 41% | 19% | – | – | – | –
Cc1ccc(N/C(S)=N/C(C)C(C)(C)C)cn1 (stereo unspecified) | 5.7 | 18% | – | – | 30% | – | –
CC(/N=C(\S)Nc1ccc(NN)nc1)C(C)(C)C (stereo unspecified) | 4 | – | – | 26% | – | – | –
CC(/N=C(\S)Nc1ccc(C#N)nc1)C(C)(C)C (stereo unspecified) | 5.7 | 28% | 13% | – | – | – | –
Nc1ncccc1/N=C(\S)NC1CCCCC1 | 4 | – | – | 21% | 9% | – | –
CCC(C)(C)/N=C(\S)Nc1ccc(N)nc1 | 5 | 15% | – | – | 31% | – | –
C[C@@H]1[C@H](NC(=S)Nc2ccc(N)nc2)CC2C[C@@H]1C2(C)C | 5 | – | – | – | 16% | – | –
N#CN/C(=N\C1CC2CCC1CC2)Nc1ccc(N)[n+]([O-])c1 (stereo unspecified) | 5 | 12% | – | – | 20% | – | –
CSc1ccc(N/C(S)=N/C(C)C(C)(C)C)cn1 (stereo unspecified) | 5 | 10% | – | – | – | – | –
CNc1ccc(N/C(S)=N/C(C)C(C)(C)C)cn1 (stereo unspecified) | 5 | 8% | – | – | 25% | – | –
CC1(C)CCC[C@H](/N=C(\S)Nc2ccc(N)nc2)C1 | 5 | – | – | – | 25% | – | –

— ChEMBL document CHEMBL1127492, “Novel potassium channel openers: synthesis and pharmacological evaluation of new N-(substituted-3-pyridyl)-N'-alkylthioureas and related compounds” (1994)
